Blank lines part the entries; values can stand above or below the molecule they belong to. Calls of active or inactive are those of the source. The calls are words filed in the database; no cut-off is given here.
Key:
MKN-45 [1] = experiment: Antiproliferative activity against human MKN45 cells assessed as decrease in cell viability after 48 hrs by MTT assay; format: functional, cell-based; conditions: MKN-45, 48 h
Method in brief: (§1)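 Cells in exponential growth seeded at 3000 per well and allowed 24 h. Medium then replaced with fresh medium holding a range of compound concentrations, followed by 48 h incubation. Viability read by MTT at 570 nm. IC50 is the concentration giving 50% inhibition of proliferation, reported as mean ± SD of three independent experiments.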

MGC-803 = experiment: Antiproliferative activity against human MGC803 cells assessed as decrease in cell viability after 48 hrs by MTT assay; format: functional, cell-based; conditions: MGC-803, 48 h; method in brief: as §1
ECa-109 cell line = experiment: Antiproliferative activity against human EC109 cells assessed as decrease in cell viability after 48 hrs by MTT assay; format: functional, cell-based; conditions: ECa-109, 48 h; method in brief: as §1
NCI-H1650 = experiment: Antiproliferative activity against human NCI-H1650 cells assessed as decrease in cell viability after 48 hrs by MTT assay; format: functional, cell-based; conditions: NCI-H1650, 48 h; method in brief: as §1
MKN-45 [2] = experiment: Induction of apoptosis in human MKN45 cells assessed as cell rounding at 4 to 8 uM after 24 hrs by Hoechst 33258 staining-based fluorescence microscopic method; format: functional
MKN-45 [3] = experiment: Induction of apoptosis in human MKN45 cells assessed as chromatin shrinkage at 4 to 8 uM after 24 hrs by Hoechst 33258 staining-based fluorescence microscopic method; format: functional, cell-based
MKN-45 [4] = experiment: Induction of apoptosis in human MKN45 cells assessed as formation of apoptotic bodies at 4 to 8 uM after 24 hrs by Hoechst 33258 staining-based fluorescence microscopic method; format: functional, cell-based
MKN-45 [5] = experiment: Induction of apoptosis in human MKN45 cells after 24 hrs by Annexin V-FITC/propidium iodide staining-based flow-cytometric method; format: functional, cell-based
MKN-45 [6] = experiment: Induction of apoptosis in human MKN45 cells assessed as early apoptotic cells at 2 uM after 24 hrs by Annexin V-FITC/propidium iodide staining-based flow-cytometric method (reference value: 1.31%); format: functional
MKN-45 [7] = experiment: Induction of apoptosis in human MKN45 cells assessed as late apoptotic cells at 2 uM after 24 hrs by Annexin V-FITC/propidium iodide staining-based flow-cytometric method (reference value: 3.99%); format: functional
MKN-45 [8] = experiment: Induction of apoptosis in human MKN45 cells assessed as necrotic cells at 2 uM after 24 hrs by Annexin V-FITC/propidium iodide staining-based flow-cytometric method (reference value: 3.86%); format: functional
MKN-45 [9] = experiment: Induction of apoptosis in human MKN45 cells assessed as viable cells at 2 uM after 24 hrs by Annexin V-FITC/propidium iodide staining-based flow-cytometric method (reference value: 90.8%); format: functional; conditions: MKN-45, 24 h, read-out: Activity
MKN-45 [10] = experiment: Induction of apoptosis in human MKN45 cells assessed as early apoptotic cells at 4 uM after 24 hrs by Annexin V-FITC/propidium iodide staining-based flow-cytometric method (reference value: 1.31%); format: functional
MKN-45 [11] = experiment: Induction of apoptosis in human MKN45 cells assessed as late apoptotic cells at 4 uM after 24 hrs by Annexin V-FITC/propidium iodide staining-based flow-cytometric method (reference value: 3.99%); format: functional
MKN-45 [12] = experiment: Induction of apoptosis in human MKN45 cells assessed as necrotic cells at 4 uM after 24 hrs by Annexin V-FITC/propidium iodide staining-based flow-cytometric method (reference value: 3.86%); format: functional
MKN-45 [13] = experiment: Induction of apoptosis in human MKN45 cells assessed as viable cells at 4 uM after 24 hrs by Annexin V-FITC/propidium iodide staining-based flow-cytometric method (reference value: 90.8%); format: functional; conditions: MKN-45, 24 h, read-out: Activity
MKN-45 [14] = experiment: Induction of apoptosis in human MKN45 cells assessed as early apoptotic cells at 8 uM after 24 hrs by Annexin V-FITC/propidium iodide staining-based flow-cytometric method (reference value: 1.31%); format: functional
MKN-45 [15] = experiment: Induction of apoptosis in human MKN45 cells assessed as late apoptotic cells at 8 uM after 24 hrs by Annexin V-FITC/propidium iodide staining-based flow-cytometric method (reference value: 3.99%); format: functional
MKN-45 [16] = experiment: Induction of apoptosis in human MKN45 cells assessed as necrotic cells at 8 uM after 24 hrs by Annexin V-FITC/propidium iodide staining-based flow-cytometric method (reference value: 3.86%); format: functional
MKN-45 [17] = experiment: Induction of apoptosis in human MKN45 cells assessed as viable cells at 8 uM after 24 hrs by Annexin V-FITC/propidium iodide staining-based flow-cytometric method (reference value: 90.8%); format: functional; conditions: MKN-45, 24 h, read-out: Activity
MKN-45 [18] = experiment: Induction of apoptosis in human MKN45 cells assessed as upregulation of Bax expression after 24 hrs by Western blot method; format: functional, cell-based
Method in brief: (§2)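 MKN-45 cells treated with a range of concentrations for 24 h. Cells lysed in RIPA buffer with protease inhibitors, and protein measured by BCA assay. Lysates run on SDS-PAGE and transferred to nitrocellulose. Membranes blocked in 5% skim milk for 2 h at RT, incubated with primary antibodies overnight at 4 °C, then secondary antibody (1:5000) for 2 h at RT. Detection by ECL on film.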

MKN-45 [19] = experiment: Induction of apoptosis in human MKN45 cells assessed as downregulation of Bcl-2 expression at 4 to 16 uM after 24 hrs by Western blot method; format: functional, cell-based; method in brief: as §2
MKN-45 [20] = experiment: Induction of apoptosis in human MKN45 cells assessed as cleavage of caspases-3 after 24 hrs by Western blot method; format: functional, cell-based; method in brief: as §2
MKN-45 [21] = experiment: Induction of apoptosis in human MKN45 cells assessed as cleavage of caspases-9 after 24 hrs by Western blot method; format: functional, cell-based; method in brief: as §2
MKN-45 [22] = experiment: Cell cycle arrest in human MKN45 cells assessed as accumulation at G2/M phase after 24 hrs by propidium iodide staining-based flow cytometric method; format: functional
Method in brief: (§3)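 MKN-45 cells exposed to compound at 0, 2, 4 or 8 µM for 24 h. Cells then fixed and stained with PI, and DNA content analysed by flow cytometry to give phase distribution. Run three times; a representative experiment is shown.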

MKN-45 [23] = experiment: Cell cycle arrest in human MKN45 cells assessed as accumulation at G1 phase at 2 uM after 24 hrs by propidium iodide staining-based flow cytometric method (reference value: 58.2%); format: functional; method in brief: as §3
MKN-45 [24] = experiment: Cell cycle arrest in human MKN45 cells assessed as accumulation at G2/M phase at 2 uM after 24 hrs by propidium iodide staining-based flow cytometric method (reference value: 1.62%); format: functional; method in brief: as §3
MKN-45 [25] = experiment: Cell cycle arrest in human MKN45 cells assessed as accumulation at S phase at 2 uM after 24 hrs by propidium iodide staining-based flow cytometric method (reference value: 24.9%); format: functional; method in brief: as §3
MKN-45 [26] = experiment: Cell cycle arrest in human MKN45 cells assessed as accumulation at G1 phase at 4 uM after 24 hrs by propidium iodide staining-based flow cytometric method (reference value: 58.2%); format: functional; method in brief: as §3
MKN-45 [27] = experiment: Cell cycle arrest in human MKN45 cells assessed as accumulation at G2/M phase at 4 uM after 24 hrs by propidium iodide staining-based flow cytometric method (reference value: 1.62%); format: functional; method in brief: as §3
MKN-45 [28] = experiment: Cell cycle arrest in human MKN45 cells assessed as accumulation at S phase at 4 uM after 24 hrs by propidium iodide staining-based flow cytometric method (reference value: 24.9%); format: functional; method in brief: as §3
MKN-45 [29] = experiment: Cell cycle arrest in human MKN45 cells assessed as accumulation at G1 phase at 8 uM after 24 hrs by propidium iodide staining-based flow cytometric method (reference value: 58.2%); format: functional; method in brief: as §3
MKN-45 [30] = experiment: Cell cycle arrest in human MKN45 cells assessed as accumulation at G2/M phase at 8 uM after 24 hrs by propidium iodide staining-based flow cytometric method (reference value: 1.62%); format: functional; method in brief: as §3
MKN-45 [31] = experiment: Cell cycle arrest in human MKN45 cells assessed as accumulation at S phase at 8 uM after 24 hrs by propidium iodide staining-based flow cytometric method (reference value: 24.9%); format: functional; method in brief: as §3

SMILES: CCCSc1nc(Nc2ccccc2)c2ncc(=O)n(Cc3ccccc3)c2n1
IC50 (MKN-45 [1]): 38.6 µM | IC50 (MGC-803): 36.6 µM | IC50 (ECa-109 cell line): 19 µM | IC50 (NCI-H1650): > 64 µM

SMILES: Cc1nc(N2CCN(C)CC2)c2ncc(=O)n(Cc3ccccc3)c2n1
IC50 (MKN-45 [1]): > 64 µM | IC50 (MGC-803): > 64 µM | IC50 (ECa-109 cell line): 39 µM | IC50 (NCI-H1650): > 64 µM

SMILES: CN1CCN(c2ncnc3c2ncc(=O)n3Cc2ccccc2)CC1
IC50 (MKN-45 [1]): > 64 µM | IC50 (MGC-803): > 64 µM | IC50 (ECa-109 cell line): 41.7 µM | IC50 (NCI-H1650): > 64 µM

SMILES: CCCSc1nc(NCc2ccccc2)c2ncc(=O)n(Cc3ccccc3)c2n1
IC50 (MKN-45 [1]): > 64 µM | IC50 (MGC-803): 46.6 µM | IC50 (ECa-109 cell line): > 64 µM | IC50 (NCI-H1650): > 64 µM

The next molecules have a lower IC50 (MKN-45 [1]) than those just listed; values first:

IC50 (MKN-45 [1]): 11.3 µM | IC50 (MGC-803): 16.4 µM | IC50 (NCI-H1650): > 64 µM
SMILES: CCCSc1nc(N2CCN(C)CC2)c2ncc(=O)n(Cc3cccs3)c2n1
IC50 (ECa-109 cell line): 19.7 µM

IC50 (MKN-45 [1]): 4.32 µM | IC50 (MGC-803): 7.01 µM | IC50 (NCI-H1650): 9.92 µM
SMILES: CCCSc1nc(N2CCN(C)CC2)c2ncc(=O)n(Cc3ccccc3)c2n1
IC50 (ECa-109 cell line): 9.85 µM | Activity (MKN-45 [2]): Active | Activity (MKN-45 [3]): Active | Activity (MKN-45 [4]): Active | Activity (MKN-45 [5]): Dose-dependent effect | Activity (MKN-45 [6]): 15.7% | Activity (MKN-45 [7]): 11.3% | Activity (MKN-45 [8]): 1.62% | viability at 2 µM (MKN-45 [9]): 71.4% | Activity (MKN-45 [10]): 9.91% | Activity (MKN-45 [11]): 16% | Activity (MKN-45 [12]): 1.02% | viability at 4 µM (MKN-45 [13]): 73% | Activity (MKN-45 [14]): 7.77% | Activity (MKN-45 [15]): 23.1% | Activity (MKN-45 [16]): 2.34% | viability at 8 µM (MKN-45 [17]): 66.8% | Activity (MKN-45 [18]): Dose-dependent effect | Activity (MKN-45 [19]): Active | Activity (MKN-45 [20]): Dose-dependent effect | Activity (MKN-45 [21]): Dose-dependent effect | Activity (MKN-45 [22]): Dose-dependent effect | Activity (MKN-45 [23]): 42.2% | Activity (MKN-45 [24]): 16.6% | Activity (MKN-45 [25]): 20.2% | Activity (MKN-45 [26]): 16.2% | Activity (MKN-45 [27]): 29.2% | Activity (MKN-45 [28]): 24% | Activity (MKN-45 [29]): 6.91% | Activity (MKN-45 [30]): 40.8% | Activity (MKN-45 [31]): 25.7%

IC50 (MKN-45 [1]): 23.3 µM | IC50 (MGC-803): 43.7 µM | IC50 (NCI-H1650): > 64 µM
SMILES: CCCSc1nc(NC2CC2)c2ncc(=O)n(Cc3ccccc3)c2n1
IC50 (ECa-109 cell line): 29.7 µM

IC50 (MKN-45 [1]): 14.2 µM | IC50 (MGC-803): 15 µM | IC50 (NCI-H1650): 36.9 µM
SMILES: CCCSc1nc(Nc2cc(OC)c(OC)c(OC)c2)c2ncc(=O)n(Cc3ccccc3)c2n1
IC50 (ECa-109 cell line): 38.7 µM

IC50 (MKN-45 [1]): 16.8 µM | IC50 (MGC-803): 17.2 µM | IC50 (NCI-H1650): 45.4 µM
SMILES: CCCSc1nc(N2CCN(C)CC2)c2ncc(=O)n(CC(C)C)c2n1
IC50 (ECa-109 cell line): 37.5 µM
